CSN inh = inhibitors of CSN-mediated cullin deneddylation, primary screen, biochemical, fluorescence polarization, uHTS; COP9 signalosome complex subunit 5 (Homo sapiens), Q92905; Purified CSN, SCF-Nedd8-OG deneddylation; inhibition, % at 12.5 µM; 360,000 tested, 0.38% active;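 active = pattern-corrected inhibition above about 35%, with an unprinted fluorescence ratio check between 0.5 and 1.5, limit read from the data, passing the limit was not always enough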;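 also: 0% = enzyme with substrate and 100% = substrate without enzyme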
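Material: human Csn5 produced in HEK293T cells; Input: enzyme 0.24 nM; Reagent: SCFSkp2-Nedd8OG substrate at 10 nM final; Dosing: 12.5 µM compound; Incubation: 90 min reaction at room temperature; Detection: fluorescence polarization of the substrate; Evaluation: % inhibition of substrate cleavage by Csn5; Control set: substrate-only high control, full reaction low control.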
TPT1 inhibitor = Candida albicans TPT1 enzyme inhibitors, primary screen, biochemical, fluorescence polarization; tRNA 2'-phosphotransferase TPT1 (Candida albicans SC5314); recombinant caTPT1, FP RNA substrate dephosphorylation; inhibition, % at 5 µM; 300,000 tested, 0.81% active; AID 1962, 2009;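 active = inhibition above the mean of all tested compounds plus 3 SD, set per screening campaign, cut at about 24% in these data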;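 also: plate controls were DMSO alone for no effect and ferristatin control at 100 nM for full effect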
HNF4A DNA FP = change in binding of human HNF4A to DNA, primary screen, biochemical, fluorescence polarization, FITC-DNA; 360,000 tested, 0.3% active; activity change, % at 10 µM; 1 h; Hepatocyte nuclear factor 4-alpha (Homo sapiens), P41235; AID 1224865, 2016; in the data active = activity change above about 30%, passing the limit was not always enough
SENP1 inh = human SENP1 catalytic domain inhibitors, primary screen, biochemical, FRET, uHTS; Sentrin-specific protease 1 (Homo sapiens), Q9P0U3; 360,000 tested, 0.21% active; recombinant SENP1 catalytic domain, CyPet-SUMO1-YPet FRET cleavage; inhibition, % at 10 µM;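 active = inhibition at least 30% at 10 µM, raw YFP signal under a set limit, fluorescence ratio 0.5 to 1.5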;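 also: 0% = enzyme with DMSO and 100% = no enzyme wells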
Target sequence (Q9P0U3 419-644 limits assumed): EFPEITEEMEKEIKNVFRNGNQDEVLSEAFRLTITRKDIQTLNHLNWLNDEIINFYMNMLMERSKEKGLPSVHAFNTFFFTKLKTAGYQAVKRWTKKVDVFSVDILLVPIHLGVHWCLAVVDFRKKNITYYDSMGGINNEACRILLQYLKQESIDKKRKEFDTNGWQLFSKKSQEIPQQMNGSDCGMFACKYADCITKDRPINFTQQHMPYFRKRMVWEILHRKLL
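Material – human SENP1 catalytic domain · Input – SENP1 enzyme, 20 pM final · Compound dosing – single concentration of 10 µM compound, 0.5% DMSO final · Timing – enzyme reaction for 50 min at room temperature, dark · Measured by – FRET fluorescence in CFP and YFP emission channels · Control set – no-enzyme wells low, DMSO-plus-enzyme wells high control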
Rpn11 inh = Rpn11 (PSMD14) deubiquitinase inhibitors, primary screen, biochemical, fluorescence polarization, uHTS. 26S proteasome non-ATPase regulatory subunit 14 (Homo sapiens), O00487. human 26S proteasome, Ub4-pepOG fluorescence polarization; 20S core pre-blocked with epoxomicin. inhibition, % at 20 µM. 360,000 tested, 0.59% active. AID 588493, 2011;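 active = inhibition at 20 µM, scaled to each plate's controls, above about 33%, limit read from the data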
Target sequence (O00487 whole entry, looked up): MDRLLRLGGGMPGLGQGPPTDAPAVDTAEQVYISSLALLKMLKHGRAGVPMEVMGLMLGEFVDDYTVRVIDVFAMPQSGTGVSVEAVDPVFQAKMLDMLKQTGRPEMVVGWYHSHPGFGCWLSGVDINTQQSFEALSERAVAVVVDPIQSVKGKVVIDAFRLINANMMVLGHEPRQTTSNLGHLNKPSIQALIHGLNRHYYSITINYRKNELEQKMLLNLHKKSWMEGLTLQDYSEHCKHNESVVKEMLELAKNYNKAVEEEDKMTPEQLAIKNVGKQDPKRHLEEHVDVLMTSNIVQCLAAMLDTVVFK
TPT1 inh confirm = Candida albicans TPT1 inhibitors, confirmation, biochemical, fluorescence polarization, triplicate. recombinant caTPT1, RNase T1 coupled. AID 2149, 2009. 2,400 tested, 74% active. shares compounds with TPT1 inhibitor. inhibition, % at 5 µM;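 active = inhibition above the primary screen limit, the mean inhibition of all tested compounds plus 3 SD, cut at about 25% in these data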
RNase T1 inh = RNase T1 inhibitors, counter-screen for TPT1 inhibitor project, biochemical, fluorescence polarization; 2,400 tested, 83% active; RNase T1 cleavage, 1536-well; inhibition, % at 5 µM; shares compounds with TPT1 inhibitor; AID 2153, 2009;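 active = inhibition above the solvent-only control well mean plus 3 SD, limit set per screening run, cut at about 23% in these data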;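 also: plate controls were DMSO wells with enzyme for no effect and wells without RNase T1 for full effect; inhibitors block cleavage so intact labeled substrate keeps polarization high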
Target sequence (P00651 whole entry, looked up): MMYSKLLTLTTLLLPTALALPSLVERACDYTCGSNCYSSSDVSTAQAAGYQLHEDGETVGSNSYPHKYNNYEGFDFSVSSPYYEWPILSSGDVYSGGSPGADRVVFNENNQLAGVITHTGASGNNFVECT
Active calls of the source: *; . = not tested or not shown. Compounds with a hit are over-represented: about 1.6% of the library has one in this group of screens.

SMILES | CSN inh | TPT1 inhibitor | HNF4A DNA FP | SENP1 inh | Rpn11 inh | TPT1 inh confirm | RNase T1 inh
CN(Cc1ccccc1F)c1cc2c(c3c1ccn3C)C1CCC2C1 (centres undefined) | 0 | . | -1 | 0 | -4 | . | .
Cc1c(C)n2c(SCC(=O)Nc3ccc4c(c3)OCCO4)nnc2[nH]c1=O | 3 | -6 | 0 | 0 | 5 | . | .
Cc1nc2ccc3nc(NC(=O)c4ccc5c(c4)OCCO5)sc3c2s1 | 9 | 10 | 6 | -29 | 32 | . | .
Nc1c(C(=O)Nc2nc3ccccc3s2)sc2nc(-c3cccs3)ccc12 | 21 | 30* | 31 | -27 | 29 | 27* | 38*
C/C=C\C=C/C(=O)Nc1cccc(C2=NOC3(C2)C[C@@H](C(N)=O)N(C(=O)/C=C/C=C\C)C3)c1 (some centres undefined) | 64* | 5 | -41 | -12 | 52* | . | .
CCc1c(Cl)nc(N)nc1Nc1ccccc1Cl | -4 | . | -2 | 4 | 0 | . | .
CC(=O)Nc1cc(NC(C)=O)ncn1 | 0 | -2 | -1 | 3 | 6 | . | .
N#Cc1c(C(F)(F)F)cc(-c2ccccc2)nc1SCc1nc(N)nc(N2CCOCC2)n1 | 60* | 46* | 29 | 55 | 37 | 56* | 60*
Cc1cc(-c2csc(NC(=O)c3ccc(C#N)cc3)n2)c(C)n1Cc1ccco1 | 41* | 9 | 6 | 10 | 18 | . | .
Cc1nn(CC(=O)c2ccc(Br)s2)c(C)c1[N+](=O)[O-] | 2 | 33* | 18 | 6 | 38 | 49* | 63*
O=C(N/N=C/c1cccnc1)c1ccc(NC(=O)c2ccc(Cl)cc2)cc1 | 6 | -2 | 17 | -5 | 6 | . | .
CC(=O)Nc1sc2c(c1-c1nc3ccccc3s1)CCN(C(C)C)C2 | -75 | 43* | -6 | -32 | . | 47* | 53*
COc1cccc(-c2ccc3c(N)c(C(=O)NC4CC4)sc3n2)c1 | 3 | -1 | 1 | -32 | -1 | . | .
CN(C)S(=O)(=O)c1cccc(C(=O)Nc2ccc(Cl)cn2)c1 | 0 | 27* | 5 | 1 | -2 | 8 | 8
O=C(N/N=C/c1sc(N2CCOCC2)nc1-c1ccccc1)c1cccc(S(=O)(=O)N2CCOCC2)c1 | 21 | 60* | 25 | -33 | . | 60* | 69*
C=CCN1C(=O)/C(=C/C=C2/N(CC)c3ccc(S(=O)(=O)N(C)C)cc3N2CC)SC1=S | 28 | 161* | -55 | 99 | . | 144* | 138*
O=C1c2ccccc2NC(c2cccc(O)c2)N1c1ccccc1 (centres undefined) | -4 | 0 | 3 | -6 | 5 | . | .
c1ccc(-c2nnc(CSc3ccc4c(c3)OCCO4)o2)cc1 | -4 | -2 | -1 | 3 | 1 | . | .
CCn1c(=O)c(C(=O)CN2CCCc3ccccc32)c(N)n(Cc2ccccc2)c1=O | 48* | 14 | 88 | -30 | . | . | .
CC(C(=O)O)N1C(=O)/C(=C/c2cccn2C)SC1=S (centres undefined) | 48* | 96* | 85* | -36 | . | 105* | 118*
COc1ccccc1C1CC(c2ccc(NS(C)(=O)=O)cc2)=NN1S(=O)(=O)c1ccccc1 (centres undefined) | -2 | -2 | 0 | -1 | -2 | . | .
Cc1ccc(/C=C2\C(=N)N3N=C(CC(=O)N4CCOCC4)SC3=NC2=O)o1 | 9 | 1 | -3 | -10 | -5 | . | .
CC(=Nc1ccccc1)c1sc2ccccc2c1O | 5 | 31* | 9 | -24 | 17 | 51* | 67*
O=c1[nH]c2cc3c(cc2cc1CN(Cc1cccs1)Cc1nnnn1Cc1ccco1)OCCO3 | 3 | 31* | -3 | -26 | -10 | 11 | 15
COc1ccc(-c2ccc3c(N)c(C(=O)c4cccc(OC)c4)sc3n2)cc1 | 4 | 63* | 13 | -25 | 16 | 63* | 74*
SMILES | CSN inh | TPT1 inhibitor | HNF4A DNA FP | SENP1 inh | Rpn11 inh | TPT1 inh confirm | RNase T1 inh
O=[N+]([O-])c1ccc(-c2nc(-c3cccs3)c(-c3cccs3)[nH]2)cc1 | 28 | 63* | 32 | 26 | . | 60* | 77*
Nn1c(SCC(=O)Nc2ccc(F)cc2F)nnc1C1CCCCC1 | 3 | -1 | 5 | 0 | 1 | . | .
Nc1ccc2c(c1)CCC2=O | 3 | 24* | 11 | -41 | 23 | 18 | 28*
CNC(=O)c1c(NC(=O)c2ccc(S(=O)(=O)N3CCCc4ccccc43)cc2)sc2c1CCN(C)C2 | 5 | 103* | 32* | -37 | . | 79* | 88*
CC(=O)/C(N=Nc1ccc(C(=O)O)cc1[N+](=O)[O-])=C(\C)O | 2 | -3 | -6 | 3 | -6 | . | .
Cc1cc(/C=C2\C(=N)N3N=C(C(C)C)SC3=NC2=O)c(C)n1Cc1ccccc1 | 7 | 8 | -2 | -6 | 4 | . | .
O=C(Nc1ccc(Cl)cn1)c1cccc(S(=O)(=O)N2CCCC2)c1 | 3 | -3 | -3 | 1 | 0 | . | .
COc1ccc(CCNC(=O)c2ccc([N+](=O)[O-])cc2)cc1 | 1 | -1 | -1 | 3 | 2 | . | .
CCOC(=O)c1c(NC(=S)Nc2ccccc2)sc2c1CCN(CC)C2 | 31 | 99* | 44* | -23 | . | 86* | 95*
O=C(OCCN1C(=O)c2ccccc2C1=O)c1cc(S(=O)(=O)N2CCOCC2)ccc1Cl | 1 | 0 | -1 | 6 | 0 | . | .
N#CC1=C(N)SC(N)=C(C#N)C1c1ccc([N+](=O)[O-])cc1 | 26 | 40* | 20 | -47 | 57* | 7 | 9
COc1ccc(/C=C/C(=O)c2c(O)cc(C)oc2=O)c(OC)c1 | 3 | 134* | 6 | -24 | 45* | 54* | 75*
CCOc1cc(/C=C2\C(=N)N3N=C(S(=O)(=O)CC)SC3=NC2=O)ccc1OC(=O)c1ccco1 | 12 | 9 | 10 | -36 | 35 | . | .
O=C(CC(=O)Nc1cccc(Cl)c1Cl)Nc1cccc(Cl)c1Cl | 1 | -4 | 1 | 1 | -5 | . | .

Screening results deposited in PubChem BioAssay by several laboratories.
